The results in this text go back to ChEMBL document CHEMBL1156875, “Anti-influenza drug discovery: structure-activity relationship and mechanistic insight into novel angelicin derivatives” (J Med Chem, 2010).

Data set [1] relates to Influenza A virus. Kind of data set: Antiviral activity against human influenza A virus A/WSN/33 (H1N1) in MDCK cells assessed as reduction of virus-induced cytopathic effect. It counts as functional, organism-based. As to conditions: A/WSN/1933(H1N1). Summed up:
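MDCK cells (1.1 × 10^5 cells/mL in DMEM + 10% FBS) grown 24-30 h at 37 C to about 90% confluency. Virus (100 TCID50) premixed with serially diluted compound, adsorbed 1 h at 37 C. Overlay of serum-free DMEM with trypsin 2.5 μg/mL and 0.1% DMSO, then 72 h at 37 C. Formaldehyde fixation, crystal violet stain, A570. IC50 = 50% CPE reduction versus virus control. Triplicate, at least two runs.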
(In general: Cytopathic effects are the visible damage that an infection or toxin causes in cultured cells.)

Data set [2] can be described thus: Cytotoxicity against MDCK cells after 72 hrs. It counts as cell-based, Canis lupus familiaris. As to conditions: dog. In short, it runs like this:
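Uninfected MDCK monolayers (seeded at 1.1 × 10^5 cells/mL, grown 24-30 h to about 90% confluency) exposed to graded compound concentrations for 72 h at 37 C. Read by formaldehyde fixation, 0.1% crystal violet staining and absorbance at 570 nm. CC50 = concentration reducing viability to 50% of control. Triplicate, repeated at least twice.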

Where only a bound is given, the exact number is not on record here.

Regarding `CCCCCCCCCCc1c(C(=O)c2ccccc2)oc2ccc3c(C)cc(=O)oc3c12`, the IC50 – broadly, the concentration needed to halve the response being measured – in data set [1] was over 25 µM. Also, the CC50 (usually the concentration that lowers cell viability or growth by half) at 72 h in data set [2] is over 25 µM.

Regarding `O=C(c1ccccc1)c1oc2ccc3c4c(c(=O)oc3c2c1-c1ccccc1)CCCC4`, the IC50 in data set [1] was over 25 µM. In data set [2], the CC50 at 72 h is over 25 µM.

With `Cc1cc(=O)oc2c1ccc1oc(C(=O)c3ccccc3)c(-c3ccc(Cl)cc3)c12`, in data set [1], the IC50 was found to be 3.92 µM. In addition, in data set [2], the CC50 at 72 h is over 25 µM.

On to `O=C(c1ccccc1)c1oc2ccc3ccc(=O)oc3c2c1-c1ccccc1`, for which the IC50 in data set [1] was determined as 17.6 µM. In data set [2], this molecule returned a CC50 at 72 h of over 25 µM.

For `CC(=O)c1oc2ccc3c(C)cc(=O)oc3c2c1-c1ccccc1`, in data set [1], the IC50 was over 25 µM. The CC50 at 72 h in data set [2] is over 25 µM.

Turning to `CCOc1cccc(C(=O)c2oc3ccc4c(C)cc(=O)oc4c3c2-c2ccccc2)c1`, the IC50 in data set [1] was 0.12 µM. In addition, in data set [2], the CC50 at 72 h was over 25 µM.

Regarding `O=C(c1ccccc1)c1oc2ccc3c(-c4ccccc4)cc(=O)oc3c2c1-c1ccccc1`, the IC50 in data set [1] is over 25 µM. In addition, the CC50 at 72 h in data set [2] is over 25 µM.

As to `Cc1cc(=O)oc2c1ccc1oc(C(=O)c3ccccn3)c(-c3ccccc3)c12`, the IC50 in data set [1] came to 0.61 µM.

With `Cc1cc(=O)oc2c1ccc1oc(C(=O)c3cccc(F)c3)c(-c3ccccc3)c12`, the IC50 in data set [1] was 0.29 µM. Besides, the CC50 at 72 h in data set [2] was over 25 µM.

For `Cc1cc(=O)oc2c1ccc1oc(C(=O)c3ccccc3)c(-c3cccc([N+](=O)[O-])c3)c12`, the IC50 in data set [1] came out at 0.25 µM. Moreover, in data set [2], the CC50 at 72 h was over 25 µM.

On to `Cc1cc2oc(C(=O)c3ccccc3)c(-c3ccccc3)c2c2oc(=O)ccc12`, for which, in data set [1], the IC50 was 7.76 µM. Also, the CC50 at 72 h in data set [2] was over 25 µM.

For the molecule `Cc1cc(=O)oc2c1ccc1sc(C(=O)c3ccccc3)c(-c3ccccc3)c12`, the IC50 in data set [1] turned out to be 0.72 µM. Also, in data set [2], the CC50 at 72 h was over 25 µM.

As for `Cc1cc(=O)oc2c1ccc1oc(C(=O)c3ccccc3)c(-c3cccc(Br)c3)c12`, the IC50 in data set [1] is 0.08 µM. This molecule gave a CC50 at 72 h in data set [2] of over 25 µM.

Regarding `CCc1cc(=O)oc2c1ccc1oc(C(=O)c3ccccc3)c(-c3ccccc3)c12`, in data set [1], the IC50 was found to be 0.24 µM. In addition, the CC50 at 72 h in data set [2] was over 25 µM.

Consider `COc1cccc(C(=O)c2oc3ccc4c(C)cc(=O)oc4c3c2-c2ccccc2)c1`, for which, in data set [1], the IC50 was found to be 0.11 µM. In data set [2], this molecule yielded a CC50 at 72 h of over 25 µM.

With `Cc1cc(=O)oc2c1ccc1oc(C(=O)c3ccccc3)c(C)c12`, the IC50 in data set [1] turned out to be 4.51 µM. In data set [2], the CC50 at 72 h is over 25 µM.

On to `Cc1ccc(-c2c(C(=O)c3ccccc3)oc3ccc4c(C)cc(=O)oc4c23)cc1`, for which the IC50 in data set [1] was determined as 0.82 µM. The same molecule yielded a half-maximal cytotoxic concentration (CC50) at 72 h in data set [2] of over 25 µM.

For `Cc1cc(=O)oc2c1ccc1oc(C(=O)c3cccc(Cl)c3)c(-c3ccccc3)c12`, the IC50 in data set [1] turned out to be 0.26 µM. This molecule also yielded a CC50 at 72 h in data set [2] of over 25 µM.

For the molecule `Cc1cc(=O)oc2c1ccc1oc(C(=O)c3ccccc3)cc12`, the IC50 in data set [1] worked out at 2.43 µM. In data set [2], the CC50 at 72 h was over 25 µM.

As to `Cc1cc(=O)oc2c1ccc1oc(Cc3ccccc3)c(-c3ccccc3)c12`, the IC50 in data set [1] turned out to be 0.63 µM. Besides, the CC50 at 72 h in data set [2] is over 25 µM.

With `Cc1ccc(C(=O)c2oc3ccc4c(C)cc(=O)oc4c3c2-c2ccccc2)cc1`, the IC50 in data set [1] came out at 0.87 µM. The molecule also returned a CC50 at 72 h in data set [2] of over 25 µM.

For `Cc1cc(=O)oc2c1ccc1oc(C(=O)c3cccc(OCCO)c3)c(-c3ccccc3)c12`, the IC50 in data set [1] came out at 6.09 µM. Further, the CC50 at 72 h in data set [2] was over 25 µM.

Turning to `Cc1cc(=O)oc2c1ccc1oc(C(=O)c3ccccc3)c(-c3ccccc3)c12`, in data set [1], the half-inhibitory concentration (IC50) turned out to be 0.14 µM. The same molecule showed a CC50 at 72 h in data set [2] of over 25 µM.

Turning to `Cc1ccccc1C(=O)c1oc2ccc3c(C)cc(=O)oc3c2c1-c1ccccc1`, in data set [1], the IC50 is 6.62 µM. This molecule also yielded a CC50 at 72 h in data set [2] of over 25 µM.

Turning to `Cc1cc(=O)oc2c1ccc1oc(C(=O)c3ccccc3)c(-c3cccc(C#N)c3)c12`, the IC50 in data set [1] was 0.53 µM. In data set [2], this molecule returned a CC50 at 72 h of over 25 µM.

With `CCCCCCCCOc1cccc(C(=O)c2oc3ccc4c(C)cc(=O)oc4c3c2-c2ccccc2)c1`, the IC50 in data set [1] came to 7.97 µM. This molecule also yielded a CC50 at 72 h in data set [2] of over 25 µM.

In the case of `Cc1cccc(C(=O)c2oc3ccc4c(C)cc(=O)oc4c3c2-c2ccccc2)c1`, the IC50 in data set [1] is 0.26 µM. The molecule also yielded a CC50 at 72 h in data set [2] of over 25 µM.

On to `CCCCCOc1cccc(C(=O)c2oc3ccc4c(C)cc(=O)oc4c3c2-c2ccccc2)c1`, for which the IC50 in data set [1] came to 0.14 µM. The molecule also yielded a CC50 at 72 h in data set [2] of over 25 µM.

In the case of `Cc1cc(=O)oc2c1ccc1oc(C(=O)c3ccccc3)c(-c3cccc4ccccc34)c12`, the IC50 in data set [1] was 0.88 µM. Also, the CC50 at 72 h in data set [2] was over 25 µM.

In the case of `Cc1cc(=O)oc2c1ccc1oc(C(=O)c3ccccc3)c(-c3ccccc3Br)c12`, the IC50 in data set [1] amounted to 0.73 µM. Further, the CC50 at 72 h in data set [2] was over 25 µM.

As for `Cc1cc(=O)oc2c1ccc1oc(C(=O)c3cccs3)c(-c3cccc(Br)c3)c12`, the IC50 in data set [1] worked out at 0.06 µM. For the same molecule, the 50% cytotoxic concentration (CC50) at 72 h in data set [2] was over 25 µM.

On to `Cc1cc(=O)oc2c1ccc1oc(C(=O)c3ccc(Cl)cc3)c(-c3ccccc3)c12`, for which, in data set [1], the IC50 was found to be 22.3 µM. This molecule registered a CC50 at 72 h in data set [2] of over 25 µM.

For the molecule `Cc1cc(=O)oc2c1ccc1oc(C(=O)c3cccc(OCCCO)c3)c(-c3ccccc3)c12`, the IC50 in data set [1] amounted to 2.65 µM. In data set [2], this molecule had a CC50 at 72 h of over 25 µM.

Turning to `O=C(c1ccccc1)c1oc2ccc3ccccc3c2c1-c1ccccc1`, in data set [1], the IC50 is over 25 µM. In data set [2], the CC50 at 72 h is over 25 µM.

Turning to `Cc1cc(=O)oc2c1ccc1oc(C(=O)c3cccc(OCCN(C)C)c3)c(-c3ccccc3)c12`, in data set [1], the IC50 worked out at 5.28 µM. The same molecule displayed a CC50 at 72 h in data set [2] of 17.7 µM.

In the case of `COc1ccc(-c2c(C(=O)c3ccccc3)oc3ccc4c(C)cc(=O)oc4c23)cc1`, the IC50 in data set [1] turned out to be 10.1 µM. In data set [2], this molecule registered a CC50 at 72 h of over 25 µM.

Turning to `CCCc1c(C(=O)c2ccccc2)oc2ccc3c(C)cc(=O)oc3c12`, the IC50 in data set [1] was found to be 0.29 µM. The molecule further returned a CC50 at 72 h in data set [2] of over 25 µM.

As for `C/C=C/C(=O)Oc1cccc2oc(C(=O)c3ccccc3)c(-c3ccccc3)c12`, in data set [1], the IC50 was 20.8 µM. The molecule further showed a CC50 at 72 h in data set [2] of over 25 µM.

For `Cc1cc(=O)oc2c1ccc1oc(C(=O)c3ccccc3)c(-c3cccc(Cl)c3)c12`, in data set [1], the IC50 is 1.41 µM. In data set [2], this molecule displayed a CC50 at 72 h of over 25 µM.

Regarding `Cc1cc(=O)oc2c1ccc1oc(C(=O)c3ccco3)c(-c3ccccc3)c12`, the IC50 in data set [1] amounted to 0.41 µM. For the same molecule, in data set [2], the CC50 at 72 h was over 25 µM.

Regarding `Cc1cc(=O)oc2c1ccc1oc(C(=O)c3cccc(O)c3)c(-c3ccccc3)c12`, the half-inhibitory concentration (IC50) in data set [1] came out at 0.72 µM. Also, the CC50 at 72 h in data set [2] is over 25 µM.

As to `Cc1cc(=O)oc2c1ccc1oc(C(O)c3ccccc3)c(-c3ccccc3)c12` (configuration not stated), the IC50 in data set [1] was 0.32 µM. In data set [2], this molecule had a CC50 at 72 h of over 25 µM.

As for `CCCCCCc1c(C(=O)c2ccccc2)oc2ccc3c(C)cc(=O)oc3c12`, the IC50 in data set [1] is 0.65 µM. In data set [2], this molecule registered a CC50 at 72 h of over 25 µM.

Consider `COc1cccc(C(=O)c2oc3ccc4c(C)cc(=O)oc4c3c2-c2cccc(Br)c2)c1`, for which, in data set [1], the half-maximal inhibitory concentration (IC50) came out at 0.09 µM. Also, in data set [2], the CC50 at 72 h was over 25 µM.

On to `CCCc1cc(=O)oc2c1ccc1oc(C(=O)c3ccccc3)c(-c3ccccc3)c12`, for which the IC50 in data set [1] stood at 0.47 µM. In data set [2], the CC50 at 72 h is over 25 µM.

Consider `Cc1cc(=O)oc2c1ccc1occ(-c3ccccc3)c12`, for which the IC50 in data set [1] was over 25 µM. Besides, the CC50 at 72 h in data set [2] is over 25 µM.

With `Cc1cc(=O)oc2c1ccc1oc(C(=O)c3ccc([N+](=O)[O-])cc3)c(-c3ccccc3)c12`, the IC50 in data set [1] is over 6.25 µM.
